ChEMBL document CHEMBL1123677, “Structure-activity studies of 5-[[4-(4,5-dihydro-2-oxazolyl) phenoxy]alkyl]-3-methylisoxazoles: inhibitors of picornavirus uncoating” (J Med Chem, 1987)
Values after ≈ are worked out from the molar mass of the structure shown. Active and inactive are the calls of the source. No cut-off for these calls is given here.

Legend:
Human rhinovirus 1A = experiment: Tested for antirhinoviral activity against the rhinovirus serotype 1A; format: functional
Outline: (§1)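 Selected compounds were tested across a 15-serotype rhinovirus panel: the five secondary serotypes plus 10 more. An MIC was recorded for each serotype. MIC80, the concentration inhibiting 80% of serotypes tested, was also derived from this panel.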

rhinovirus A2 [1] = experiment: Antiviral activity determined by ability to inhibit the HRV-2( human rhinovirus type -2) virus by plaque reduction assay in vitro; format: functional; conditions: Rhinovirus A
Outline: (§2)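 Plaque reduction assay against human rhinovirus type 2 (HRV-2), following an earlier reported method. The value is the MIC, the minimum inhibitory concentration.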

rhinovirus A2 [2] = experiment: Tested for antirhinoviral activity against the rhinovirus serotype 2; format: functional, human rhinovirus type 2; conditions: Rhinovirus A; outline: as §1
rhinovirus A21 = experiment: Tested for antirhinoviral activity against the rhinovirus serotype 21; format: functional; conditions: Rhinovirus A; outline: as §1
rhinovirus B86 = experiment: Tested for antirhinoviral activity against the rhinovirus serotype 86; format: functional; conditions: Rhinovirus B; outline: as §1
[3] = tested on: human rhinovirus (15-serotype panel); experiment: Antirhinovirus activity was determined by the ability to inhibit the growth of 80% of a panel of 15 human rhinovirus serotypes
rhinovirus A89 = experiment: Tested for antirhinoviral activity against the rhinovirus serotype 89; format: functional, human rhinovirus type 89; conditions: Rhinovirus A; outline: as §1
rhinovirus A1B [4] = experiment: Tested for antirhinoviral activity against the rhinovirus serotype 1B; format: functional, human rhinovirus type 1b; conditions: Rhinovirus A; outline: as §1
rhinovirus A22 = experiment: Tested for antirhinoviral activity against the rhinovirus serotype 22; format: functional; conditions: Rhinovirus A; outline: as §1
rhinovirus A15 = experiment: Tested for antirhinoviral activity against the rhinovirus serotype 15; format: functional; conditions: Rhinovirus A; outline: as §1
rhinovirus A67 = experiment: Tested for antirhinoviral activity against the rhinovirus serotype 67; format: functional; conditions: Rhinovirus A; outline: as §1
rhinovirus A25 [5] = experiment: Tested for antirhinoviral activity against the rhinovirus serotype 25; format: functional; conditions: Rhinovirus A; outline: as §1
rhinovirus A41 = experiment: Tested for antirhinoviral activity against the rhinovirus serotype 41; format: functional; conditions: Rhinovirus A; outline: as §1
rhinovirus B14 = experiment: Tested for antirhinoviral activity against the rhinovirus serotype 14; format: functional, human rhinovirus type 14; conditions: Rhinovirus B; outline: as §1
rhinovirus A50 = experiment: Tested for antirhinoviral activity against the rhinovirus serotype 50; format: functional; conditions: Rhinovirus A; outline: as §1
[6] = Partition coefficient (logP); format: physicochemical; conditions: octanol/water
rhinovirus A30 = experiment: Tested for antirhinoviral activity against the rhinovirus serotype 30; format: functional; conditions: Rhinovirus A; outline: as §1
rhinovirus A2 [7] = experiment: Antirhinovirus activity was assessed and the maximum testable concentration that causes no apparent effects on the cell monolayers was determined against HRV-2 virus in vitro.; format: functional, human rhinovirus type 2
rhinovirus B6 = experiment: Tested for antirhinoviral activity against the rhinovirus serotype 6; format: functional; conditions: Rhinovirus B; outline: as §1
Human rhinovirus sp. = experiment: Mean of MIC's was determined for the five types of virus like HRV-2, HRV-1A,HRV-22,HRV-41 and HRV-50; format: functional
Outline: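 MIC measured by plaque reduction against HRV-2 first. The value is the mean of the MICs across these five serotypes.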

rhinovirus A2 [8] = experiment: Antirhinovirus activity was determined by the ability to inhibit the HRV-2( human rhinovirus type -2) virus by plaque reduction assay in vitro; IA is inactive; format: functional, organism-based; outline: as §2
rhinovirus A1B [9] = experiment: Tested for antirhinoviral activity against the rhinovirus serotype 1B; IA is inactive; format: functional, organism-based; conditions: human rhinovirus type 1b; outline: as §1
rhinovirus A25 [10] = experiment: Tested for antirhinoviral activity against the rhinovirus serotype 25; IA is inactive; format: functional, organism-based; outline: as §1

| Structure (SMILES) | MIC (Human rhinovirus 1A) [µM] | MIC (rhinovirus A2 [1]) [µM] | MIC (rhinovirus A2 [2]) [µM] | MIC (rhinovirus A21) [µM] | MIC (rhinovirus B86) [µM] | MIC80 [3] [µM] | MIC (rhinovirus A89) [µM] | MIC (rhinovirus A22) [µM] | MIC (rhinovirus A15) [µM] | MIC (rhinovirus A67) [µM] | MIC (rhinovirus A41) [µM] | MIC (rhinovirus B14) [µM] | MIC (rhinovirus A50) [µM] | MIC (rhinovirus A30) [µM] | MTL (rhinovirus A2 [7]) [µM] | MIC (rhinovirus B6) [µM] | MIC (Human rhinovirus sp.) [µM] | other results |
| --- | --- | --- | --- | --- | --- | --- | --- | --- | --- | --- | --- | --- | --- | --- | --- | --- | --- | --- |
| C=CCc1cc(C2=NCCO2)ccc1OCCCCCc1cc(C)no1 | 1.4 (≈ 0.496 µg/mL) | 0.08 (≈ 0.0284 µg/mL) | 0.08 (≈ 0.0284 µg/mL) | 0.4 (≈ 0.142 µg/mL) | 2.1 (≈ 0.744 µg/mL) | 2.1 (≈ 0.744 µg/mL) | 0.6 (≈ 0.213 µg/mL) | 0.5 (≈ 0.177 µg/mL) | 1.6 (≈ 0.567 µg/mL) | 1.1 (≈ 0.39 µg/mL) | 3.4 (≈ 1.21 µg/mL) | 3.4 (≈ 1.21 µg/mL) | 0.4 (≈ 0.142 µg/mL) | 0.8 (≈ 0.284 µg/mL) | 8.8 | 1.7 (≈ 0.603 µg/mL) | 1.1 (≈ 0.39 µg/mL) | MIC (rhinovirus A1B [4]): 0.1 µM (≈ 0.0354 µg/mL); MIC (rhinovirus A25 [5]): 3.4 µM (≈ 1.21 µg/mL); logP [6]: 4.93 |
| Cc1cc(CCCCCOc2ccc(C3=NCCO3)cc2C=O)on1 |  | 1.4 (≈ 0.479 µg/mL) |  |  |  |  |  |  |  |  |  |  |  |  | 2.3 |  | > 2.3 |  |
| Cc1cc(CCCCOc2ccc(C3=NCCO3)cc2Cl)on1 |  | 0.2 (≈ 0.067 µg/mL) |  |  |  | 3.6 (≈ 1.21 µg/mL) |  |  |  |  |  |  |  |  | 9.3 |  | 1 (≈ 0.335 µg/mL) |  |
| Cc1cc(CCCCCCCOc2ccc(C3=NCCO3)cc2Cl)on1 |  | 0.1 (≈ 0.0377 µg/mL) |  |  |  | 2.8 (≈ 1.06 µg/mL) |  |  |  |  |  |  |  |  | 17 |  | 2.3 (≈ 0.867 µg/mL) |  |
| Cc1cc(CCCCCOc2ccc(C3=NCCO3)cc2C(C)(C)C)on1 |  |  |  |  |  |  |  |  |  |  |  |  |  |  | 8.4 |  |  | MIC (rhinovirus A2 [8]): inactive |
| CC(=O)c1cc(C2=NCCO2)ccc1OCCCCCc1cc(C)no1 | 2.2 (≈ 0.784 µg/mL) | 0.1 (≈ 0.0356 µg/mL) | 0.1 (≈ 0.0356 µg/mL) | 5.3 (≈ 1.89 µg/mL) | 6.5 (≈ 2.32 µg/mL) | 5.1 (≈ 1.82 µg/mL) | 2 (≈ 0.713 µg/mL) | 0.1 (≈ 0.0356 µg/mL) | 0.4 (≈ 0.143 µg/mL) | 0.6 (≈ 0.214 µg/mL) | 2.9 (≈ 1.03 µg/mL) | 7.3 (≈ 2.6 µg/mL) | 0.2 (≈ 0.0713 µg/mL) | 0.3 (≈ 0.107 µg/mL) | 6.5 | 5.1 (≈ 1.82 µg/mL) | 1.1 (≈ 0.392 µg/mL) | MIC (rhinovirus A1B [4]): 0.3 µM (≈ 0.107 µg/mL); MIC (rhinovirus A25 [5]): 2.2 µM (≈ 0.784 µg/mL); logP [6]: 3.28 |
| Cc1cc(CCCCCCOc2ccc(C3=NCCO3)cc2Cl)on1 |  | 0.06 (≈ 0.0218 µg/mL) |  |  |  | 1.2 (≈ 0.435 µg/mL) |  |  |  |  |  |  |  |  | 8.5 |  | 1.4 (≈ 0.508 µg/mL) |  |
| Cc1cc(CCCCCOc2ccc(C3=NCCO3)cc2N(C)C)on1 |  | 0.2 (≈ 0.0715 µg/mL) |  |  |  |  |  |  |  |  |  |  |  |  | 17 |  | > 17 |  |
| CCC(=O)Nc1cc(C2=NCCO2)ccc1OCCCCCc1cc(C)no1 |  | 7.3 (≈ 2.81 µg/mL) |  |  |  |  |  |  |  |  |  |  |  |  | 16 |  |  |  |
| Cc1cc(CCCCCOc2ccc(C3=NCCO3)cc2Cl)on1 | 1 (≈ 0.349 µg/mL) | 0.06 (≈ 0.0209 µg/mL) | 0.06 (≈ 0.0209 µg/mL) | 0.07 (≈ 0.0244 µg/mL) | 0.9 (≈ 0.314 µg/mL) | 1 (≈ 0.349 µg/mL) | 0.03 (≈ 0.0105 µg/mL) | 0.1 (≈ 0.0349 µg/mL) | 0.2 (≈ 0.0698 µg/mL) | 0.23 (≈ 0.0802 µg/mL) | 3.5 (≈ 1.22 µg/mL) | 2.4 (≈ 0.837 µg/mL) | 0.2 (≈ 0.0698 µg/mL) | 0.07 (≈ 0.0244 µg/mL) | 8.9 | 0.6 (≈ 0.209 µg/mL) | 1 (≈ 0.349 µg/mL) | MIC (rhinovirus A1B [4]): 0.2 µM (≈ 0.0698 µg/mL); MIC (rhinovirus A25 [5]): 2.4 µM (≈ 0.837 µg/mL) |
| Cc1cc(CCCCCOc2ccc(C3=NCCO3)cc2)on1 | 7 (≈ 2.2 µg/mL) | 1.1 (≈ 0.346 µg/mL) | 1.1 (≈ 0.346 µg/mL) | 1.2 (≈ 0.377 µg/mL) | 0.2 (≈ 0.0629 µg/mL) | 7 (≈ 2.2 µg/mL) | 0.4 (≈ 0.126 µg/mL) | 0.9 (≈ 0.283 µg/mL) | 1.5 (≈ 0.472 µg/mL) | 2.4 (≈ 0.755 µg/mL) | 15 (≈ 4.72 µg/mL) | 0.7 (≈ 0.22 µg/mL) | 1.5 (≈ 0.472 µg/mL) | 0.3 (≈ 0.0943 µg/mL) | 9.9 | 0.06 (≈ 0.0189 µg/mL) | 5.2 (≈ 1.63 µg/mL) | MIC (rhinovirus A1B [9]): inactive; MIC (rhinovirus A25 [10]): inactive |
| Cc1cc(CCCCCOc2ccc(C3=NCCO3)c(Cl)c2)on1 |  | 0.4 (≈ 0.14 µg/mL) |  |  |  | 7 (≈ 2.44 µg/mL) |  |  |  |  |  |  |  |  | 25 |  | 6.5 (≈ 2.27 µg/mL) |  |
| Cc1cc(CCCCCOc2ccc(C3=NCCO3)cc2C(C)C)on1 |  | 0.2 (≈ 0.0713 µg/mL) |  |  |  |  |  |  |  |  |  |  |  |  | 2.2 |  | > 50 |  |
